ASAP1 GAP inh: ASAP1 ArfGAP inhibition. Q9ULH1. ASAP1-stimulated ARF1 GTP hydrolysis, GDP FP detection. inhibition, % at 16.5 µM. hit rate 0.19% among 360,000; in the data active = inhibition above about 25%;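 also: 0% = vehicle with enzyme and substrate and 100% = no enzyme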
Target sequence (Q9ULH1 325-724 limits assumed): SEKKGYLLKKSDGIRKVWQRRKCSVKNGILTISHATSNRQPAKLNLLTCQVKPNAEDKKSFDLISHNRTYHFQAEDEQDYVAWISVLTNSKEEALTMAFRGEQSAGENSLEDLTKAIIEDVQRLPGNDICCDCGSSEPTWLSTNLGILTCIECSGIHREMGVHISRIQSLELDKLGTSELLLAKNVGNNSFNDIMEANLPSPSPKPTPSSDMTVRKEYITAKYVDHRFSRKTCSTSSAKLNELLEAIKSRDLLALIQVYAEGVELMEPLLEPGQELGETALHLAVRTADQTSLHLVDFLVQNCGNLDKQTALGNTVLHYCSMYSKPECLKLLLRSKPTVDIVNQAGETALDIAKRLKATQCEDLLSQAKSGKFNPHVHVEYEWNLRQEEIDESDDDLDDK
ARFGAP1 inhibitor: inhibits rat ARF GTPase activating protein 1; Q62848; hit rate 0.26% among 360,000; inhibition, % at 16.5 µM; Arfgap1-stimulated ARF1 GTP hydrolysis, GDP FP detection;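 active = inhibition above a per-plate limit, mean inhibition of low control wells plus 3 SD, cut at about 25% in these data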;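 also: 0% = DMSO wells with enzyme and 100% = wells lacking Arfgap1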
Target sequence (Q62848 1-136 limits assumed): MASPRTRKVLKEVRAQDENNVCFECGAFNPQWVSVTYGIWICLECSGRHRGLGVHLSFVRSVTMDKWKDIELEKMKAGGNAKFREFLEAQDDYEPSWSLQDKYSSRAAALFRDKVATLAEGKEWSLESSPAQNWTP
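Repeats: one replicate per compound; assay system: rat Arfgap1 catalytic domain, aa 1-136; times: enzyme reaction 120 min at 25 °C after 20 min preincubation; detection: FP of antibody-bound GDP Alexa 633 tracer, ex 620/em 688 nm; benchmarks: high control wells lacking Arfgap1, low control full reaction with DMSO; reagent: human ARF1(Δ1-17)-GTP substrate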
IDE cell inh: cellular human IDE inhibition; P14735; HEK cells, FAbetaB cleavage, fluorescence polarization; inhibition, % at 5.59 µM; hit rate 0.41% among 320,000; AID 434962;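 active = percent inhibition above the average of all tested compounds plus 3 SD, set per screening campaign, cut at about 16% in these data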;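 also: IDE supplied by intact live HEK cells; FP after avidin binding of uncleaved biotin substrate so inhibition keeps polarization high; 0% = DMSO wells and 100% = 60 µM reference IDE inhibitor Ii1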
PREPL inhibitor: inhibits the human prolyl oligopeptidase-like enzyme | Q4J6C6 | recombinant PREPL, fluorescence polarization activity-based probe | inhibition, % at 5.96 µM | hit rate 0.68% among 320,000; in the data active = inhibition above about 43%;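 also: 0% = enzyme with DMSO and 100% = wells lacking enzyme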
IDE act: boosts human insulin-degrading enzyme activity in HEK cells; P14735; FAbeta-B cleavage, fluorescence polarization; 0% vehicle, 100% cell-free pure enzyme wells; activation, % at 5.96 µM; hit rate 0.073% among 340,000;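 active = activation above the mean of all tested compounds plus 3 SD, set per screening campaign, cut at about 17% in these data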
* hit, by the source's call. Hits are enriched below; roughly 1.2% of the tested compounds scored in any of these assays.

Results for COc1cc(/C=C2\SC(=S)N(c3cccnc3)C2=O)ccc1O ?
ASAP1 GAP inh: 4; ARFGAP1 inhibitor: -25; IDE cell inh: 45*; PREPL inhibitor: -43; IDE act: -90

What do the screens show for `COc1ccc(C2c3ccc4ccccc4c3Oc3ncn(CCN4CCOCC4)c(=N)c32)cc1` (configuration not stated)?
ASAP1 GAP inh: 6; ARFGAP1 inhibitor: -7; IDE cell inh: 1; PREPL inhibitor: 44*; IDE act: -5

What do the screens show for `OC(CNCC1CCCO1)Cn1c2ccc(Cl)cc2c2cc(Cl)ccc21` (configuration not stated)?
ASAP1 GAP inh: -4; ARFGAP1 inhibitor: 5; IDE cell inh: -4; PREPL inhibitor: -13; IDE act: 6

How did CC(C)(C)c1[nH]nc2c1C(c1ccc(OC(=O)c3ccco3)cc1)C(C#N)=C(N)O2 (configuration not stated) do in these assays?
ASAP1 GAP inh: 6; ARFGAP1 inhibitor: 10; IDE cell inh: -8; PREPL inhibitor: 71*; IDE act: -1

Results for O=c1c2c([N+](=O)[O-])cc([N+](=O)[O-])cc2sn1-c1ccc(Br)cc1 ?
IDE cell inh: 96*; PREPL inhibitor: 9; IDE act: -53

How did COc1ccc(C(=O)Oc2cccc(/C=N/NC(N)=S)c2)cc1 do in these assays?
ASAP1 GAP inh: 11; ARFGAP1 inhibitor: 5; IDE cell inh: -1; PREPL inhibitor: 45*; IDE act: 0

What do the screens show for `O=C(O)c1ccc(N=Nc2c(O)ccc3ncccc23)cc1`?
ASAP1 GAP inh: 2; ARFGAP1 inhibitor: -1; IDE cell inh: -33; PREPL inhibitor: 6; IDE act: 39*

How did CN(c1ccc(NC(=O)Cc2c[nH]c3ccccc23)cc1)c1ccccn1 do in these assays?
ASAP1 GAP inh: 3; ARFGAP1 inhibitor: 13

How did CC(=O)N1CCN(c2ccc(NCc3ccco3)cc2)CC1 do in these assays?
ASAP1 GAP inh: 10; ARFGAP1 inhibitor: 4; IDE cell inh: 2; PREPL inhibitor: 8; IDE act: 7

Results for O=S(=O)(c1ccc(OC(F)(F)F)cc1)N1CCC(O)(c2cccc(C(F)(F)F)c2)CC1 ?
ASAP1 GAP inh: -6; ARFGAP1 inhibitor: 9; IDE cell inh: 4; PREPL inhibitor: -2; IDE act: 0

How did COc1ccc(-c2cc(C#N)nc(N3CCNCC3)n2)cc1 do in these assays?
ASAP1 GAP inh: 53*; ARFGAP1 inhibitor: 75*; IDE cell inh: 1; PREPL inhibitor: -60; IDE act: 2

What do the screens show for `Cc1ccc(S(=O)(=O)N2CCOCC2)cc1C(=O)Nc1ccc(-c2cn3ccsc3n2)cc1`?
ASAP1 GAP inh: -6; ARFGAP1 inhibitor: 12; IDE cell inh: 20*; PREPL inhibitor: 9; IDE act: -15

Results for CN(Cc1ccccc1)C(=O)c1csc(COCCO)n1 ?
ASAP1 GAP inh: -1; ARFGAP1 inhibitor: 0

Results for COc1ccc(/C=C2\Oc3cc(OCC(=O)N4CCC(C(=O)O)CC4)ccc3C2=O)c(OC)c1 ?
IDE cell inh: -15; PREPL inhibitor: -3; IDE act: 29*

How did COc1ccc(CCN2C(=O)NC(NC(=O)CCc3ccccc3)(C(F)(F)F)C2=O)cc1OC (configuration not stated) do in these assays?
ASAP1 GAP inh: -12; ARFGAP1 inhibitor: -1; IDE cell inh: 6; PREPL inhibitor: -8; IDE act: 5

How did CCCN1CCCc2cc(CN)ccc21 do in these assays?
ASAP1 GAP inh: -14; ARFGAP1 inhibitor: -13; IDE cell inh: 2; PREPL inhibitor: 63*; IDE act: 3

Results for Nc1ccc(Nc2ccccc2N)cc1 ?
ASAP1 GAP inh: 9; ARFGAP1 inhibitor: 13; IDE cell inh: -1; PREPL inhibitor: 94*; IDE act: 9

What do the screens show for `CN(C)CCCNc1nc2sc3c(c2c(=O)n1CCc1ccccc1)CCCCC3`?
ASAP1 GAP inh: -9; ARFGAP1 inhibitor: 6; IDE cell inh: -1; PREPL inhibitor: 68*; IDE act: 1

What do the screens show for `Cc1cccc2c(CC(=O)Nc3ccccc3)noc12`?
ASAP1 GAP inh: 4; ARFGAP1 inhibitor: 5; IDE cell inh: 4; PREPL inhibitor: 10; IDE act: 3

Results for FC(F)(F)c1cc(CCN2CCNC[C@H]2Cc2cccc3ccccc23)cc(C(F)(F)F)c1 ?
ASAP1 GAP inh: -5; ARFGAP1 inhibitor: -6; IDE cell inh: 4; PREPL inhibitor: -32; IDE act: 20*

What do the screens show for `C#CCOCCOCCOCCNc1nc(N2CCN(C(=O)[C@H](Cc3cc4ccccc4[nH]3)n3cc([C@@H](N)C(C)CC)nn3)CC2)nc(N2CCN(C(=O)[C@H](Cc3cc4ccccc4[nH]3)n3cc([C@@H](N)CC(C)C)nn3)CC2)n1` (some centres not stated)?
IDE cell inh: 4; PREPL inhibitor: 69*

What do the screens show for `Cc1ccc(Nc2cnn(C34CC5CC(CC(CC(=O)O)(C5)C3)C4)c(=O)c2Cl)cc1`?
ASAP1 GAP inh: -9; ARFGAP1 inhibitor: -5; IDE cell inh: 14; PREPL inhibitor: 15; IDE act: -13

What do the screens show for `Cc1cc(C)n2c(NC3CCCCC3)c(-c3ccccn3)nc2n1`?
ASAP1 GAP inh: -6; ARFGAP1 inhibitor: 5

How did COc1ccccc1-c1ccc(/C=C2/C=C(C)OC2=O)o1 do in these assays?
ASAP1 GAP inh: 15; ARFGAP1 inhibitor: 7; IDE cell inh: 1; PREPL inhibitor: 0; IDE act: -5

What do the screens show for `N#C/C(=C\c1ccc(N2CCCC2)c([N+](=O)[O-])c1)c1nc2ccccc2[nH]1`?
ASAP1 GAP inh: 0; ARFGAP1 inhibitor: 4; IDE cell inh: 13; PREPL inhibitor: 23; IDE act: -2

How did CCN1CCN(Cc2ccc(NC(=O)c3cc(NC(=O)c4cc(-c5ccc(OC)cc5)n[nH]4)cc(OC)c3)cc2C(F)(F)F)CC1 do in these assays?
ASAP1 GAP inh: 26*; ARFGAP1 inhibitor: 31*; IDE cell inh: 11; PREPL inhibitor: -10; IDE act: 0

Results for C[C@H](CO)N1C[C@H](C)[C@@H](CN(C)Cc2ccc(Cl)c(Cl)c2)Oc2c(NS(=O)(=O)c3ccc(F)cc3)cccc2C1=O ?
ASAP1 GAP inh: 31*; ARFGAP1 inhibitor: 1; IDE cell inh: 8; PREPL inhibitor: 21; IDE act: 3

What do the screens show for `Cc1nn(C)c(C)c1NS(=O)(=O)c1cccc(Br)c1`?
ASAP1 GAP inh: 2; ARFGAP1 inhibitor: -2; IDE cell inh: -2; PREPL inhibitor: -14; IDE act: 6

What do the screens show for `Cc1cccc(C(=O)N[C@H](C(=O)Nc2ccc3c(c2)OCO3)C(C)C)c1`?
ASAP1 GAP inh: -12; ARFGAP1 inhibitor: 0; IDE cell inh: 5; PREPL inhibitor: 12; IDE act: 5

How did COc1ccc(S(=O)(=O)N/N=C(/C)c2ccncc2)c(OC)c1 do in these assays?
ASAP1 GAP inh: -7; ARFGAP1 inhibitor: 10; IDE cell inh: -2; PREPL inhibitor: -2; IDE act: 4

Results for O=C(NCC(=O)c1ccccc1)OCc1ccc([N+](=O)[O-])cc1 ?
ASAP1 GAP inh: -6; ARFGAP1 inhibitor: 5; IDE cell inh: 5; PREPL inhibitor: 15; IDE act: 7

Results for Clc1ccc2nc(CN3CCCc4ccccc43)cn2c1 ?
ASAP1 GAP inh: 2; ARFGAP1 inhibitor: -7; IDE cell inh: 5; PREPL inhibitor: 67*; IDE act: -3

What do the screens show for `Oc1ccccc1NCC(O)Cn1ccc2ccccc21` (configuration not stated)?
ASAP1 GAP inh: -9; ARFGAP1 inhibitor: -3; IDE cell inh: 6; PREPL inhibitor: 45*; IDE act: -6

Screens from PubChem BioAssay.
